Screens deposited in PubChem by several laboratories.
G6PDH counter – L. mesenteroides G6PDH inhibitors, counter-screen for G6PDH-coupled screening assays, biochemical, Leuconostoc mesenteroides enzyme; Purified L. mesenteroides G6PDH, diaphorase/resazurin coupled fluorescence, 45 min; inhibition, % at 5 µM; actives 0.12% (n = 200,000); in the data active = inhibition above about 50%
HKDC1 inhibitor – HKDC1 hexokinase inhibitors, primary screen, biochemical, fluorescence, uHTS | inhibition, % at 20 µM | AID 493160, 2011 | recombinant HKDC1, G6PDH/diaphorase resazurin coupled fluorescence | actives 0.16% (n = 340,000);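 active = inhibition above about 35% when tested at 20 µM, limit read from the data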
Target sequence (Q2TB90 whole entry, looked up): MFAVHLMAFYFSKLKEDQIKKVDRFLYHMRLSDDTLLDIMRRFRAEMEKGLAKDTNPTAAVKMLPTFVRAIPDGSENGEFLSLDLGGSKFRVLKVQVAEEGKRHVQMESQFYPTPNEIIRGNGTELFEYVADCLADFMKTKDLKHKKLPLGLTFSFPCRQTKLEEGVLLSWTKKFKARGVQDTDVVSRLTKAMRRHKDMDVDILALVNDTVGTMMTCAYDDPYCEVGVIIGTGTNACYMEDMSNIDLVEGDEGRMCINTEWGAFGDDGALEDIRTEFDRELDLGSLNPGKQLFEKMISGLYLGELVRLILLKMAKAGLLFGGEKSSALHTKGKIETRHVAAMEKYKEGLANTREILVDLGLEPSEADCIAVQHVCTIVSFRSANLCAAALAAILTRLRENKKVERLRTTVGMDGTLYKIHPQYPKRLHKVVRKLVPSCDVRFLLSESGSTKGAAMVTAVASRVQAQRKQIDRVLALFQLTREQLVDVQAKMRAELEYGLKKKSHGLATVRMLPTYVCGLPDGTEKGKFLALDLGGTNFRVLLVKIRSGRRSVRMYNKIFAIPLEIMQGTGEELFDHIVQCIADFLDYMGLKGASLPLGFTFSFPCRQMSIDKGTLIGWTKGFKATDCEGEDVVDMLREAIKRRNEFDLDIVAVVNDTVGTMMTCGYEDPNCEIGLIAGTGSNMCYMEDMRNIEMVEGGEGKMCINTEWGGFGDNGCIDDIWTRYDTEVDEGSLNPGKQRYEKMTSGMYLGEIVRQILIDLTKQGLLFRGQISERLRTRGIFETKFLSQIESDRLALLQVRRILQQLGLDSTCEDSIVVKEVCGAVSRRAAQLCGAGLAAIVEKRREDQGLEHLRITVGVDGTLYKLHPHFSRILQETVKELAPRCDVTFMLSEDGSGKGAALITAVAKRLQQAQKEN
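Test system: recombinant HKDC1 (HK5) hexokinase enzyme, produced in-house; Amount: enzyme 5 µg/mL final; Buffer or medium: Tris pH 8.0 buffer with MgCl2, Tween-20, BSA, BME; Reagent: glucose and ATP substrates; Doses: 20 µM test compound, 1% DMSO; Incubation: 90 min reaction incubation at room temperature, dark; Detection: resorufin fluorescence at 613 nm.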
Tb hexokinase – Trypanosoma brucei hexokinase 1 inhibitors, primary screen, biochemical, G6PDH-coupled NADH absorbance, MLSCN library; recombinant TbHK1, G6PDH-coupled NADH A340; inhibition, % at 10 µM; actives 0.11% (n = 220,000); AID 1430, 2008;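 active = inhibition of 50% or more in the single-dose primary screen; inactive = inhibition below 50%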
Diaphorase inh – diaphorase inhibitors and chemical oxidizers, primary screen, counter-screen for diaphorase-coupled primary assays, biochemical, uHTS, resorufin fluorescence | diaphorase resazurin-to-resorufin fluorescence, NADH, 16 min; bacterial (C. kluyveri) enzyme, not human | inhibition, % at 20 µM | actives 0.69% (n = 190,000) | AID 1217, 2008;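 active = primary screen inhibition at 20 µM above a set limit, cut at about 50% in these data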
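Test system: Clostridium kluyveri diaphorase enzyme / Quantity: diaphorase at 0.14 U/mL in enzyme working solution / Incubation: 16-min room-temperature incubation before reading / Benchmarks: NADH-free wells as positive control, DMSO-only neutral wells / Signal: resorufin fluorescence 544/590 nm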
Diaph act CS – compounds boosting diaphorase resazurin reduction – biochemical, uHTS, resorufin fluorescence, counter-screen for diaphorase-coupled primary assays, primary screen; Diaphorase/resazurin coupled assay, 16 min; stronger effect = higher value; 1 = vehicle wells, 0 = NADH-free wells; activation factor at 20 µM; actives 0.005% (n = 190,000);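 active = diaphorase activity raised at least twofold by the compound at 20 µM; inactive = activation factor below 2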
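test system = bacterial diaphorase enzyme (C. kluyveri) | quantity = enzyme 0.07 U/mL final | reagent = NADH substrate 0.114 mM plus resazurin dye 0.1 mM, final | incubation = 16 min enzyme reaction, ambient temperature | buffer or medium = HEPES pH 7.4 buffer with MgCl2 and Tween 20 | signal = fluorescence of resorufin, 544 nm excitation, 590 nm emission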
PfGluPho inh – PfG6PD enzyme inhibitors, primary screen, biochemical, fluorescence intensity, uHTS; glucose-6-phosphate dehydrogenase-6-phosphogluconolactonase (Plasmodium falciparum 3D7); PfGluPho enzyme, NADPH resazurin-diaphorase fluorescence; inhibition, % at 20 µM; actives 0.78% (n = 350,000);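 active = inhibition reaching at least a set limit at 20 µM in the primary screen, cut at about 59% in these data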
PfGluPho conf – PfG6PD inhibitors, hit retest, confirmation, biochemical, fluorescence intensity, single concentration; AID 504753, 2011; shares compounds with PfGluPho inh; inhibition, % at 20 µM; actives 34% (n = 2,400); recombinant PfGluPho, NADPH-diaphorase-resazurin fluorescence;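 active = inhibition of at least 50% at 20 µM in any single replicate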
Diaph ctr 10uM – diaphorase inhibitors and chemical oxidizers, confirmation, counter-screen for P. falciparum G6PD inhibitor project, biochemical, fluorescence intensity, 10 µM NADPH; shares compounds with PfGluPho inh; diaphorase-coupled resazurin reduction, NADPH 10 uM; inhibition, % at 20 µM; actives 39% (n = 820);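 active = average inhibition reaching 50% or more with the compound at 20 µM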;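 note: resorufin red fluorescence formed as diaphorase reduces resazurin using NADPH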
Diaph ctr 30uM – diaphorase inhibitors and chemical oxidizers, confirmation, counter-screen for P. falciparum G6PD inhibitor project, biochemical, fluorescence intensity, 30 µM NADPH. Diaphorase/resazurin coupled assay, resorufin fluorescence. inhibition, % at 20 µM. actives 29% (n = 820). shares compounds with PfGluPho inh;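 active = inhibition averaging 50% or more, tested at 20 µM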
Hits are given with their value; n = inactive; x = no result given. Only some compounds are listed: those with a hit (about 1.3% of all), similar ones and a draw of the others.

SMILES | G6PDH counter | HKDC1 inhibitor | Tb hexokinase | Diaphorase inh | Diaph act CS | PfGluPho inh | PfGluPho conf | others
COc1ccc(C[C@@H]2OC3(C=CC(=O)C=C3)O[C@H]2Cc2ccc(OC)cc2)cc1 | x | n | x | x | x | 62.2 | n
C=C[C@@H]1c2cccc(C)c2N(S(=O)(=O)c2ccc(C)cc2)[C@H](c2ccc(OC(C)=O)cc2)C1(C#N)C#N | x | n | x | x | x | n | x
NC(=S)NN=Cc1cc(-c2cccc(N)c2)ccn1 | x | x | x | x | x | 69 | n
CCN(CC#CCC(O)(c1ccccc1)C1CCCC1)C(C)C (stereo not given) | n | n | n | n | n | n | x
Cc1onc(-c2ccccc2)c1C(=O)Nc1nnc(COc2ccc(Cl)cc2)s1 | n | n | n | n | n | 78 | n
C=C(CN(C)C)C(=O)c1ccc(C)cc1C | x | n | x | x | x | 68 | n
CCN(CC)c1ccc(NC(=O)COc2ccccc2C)cc1S(=O)(=O)Nc1ccccc1OC | n | n | n | n | n | 61 | n
CC(=O)Nc1ccc2ccccc2c1 | n | n | n | n | n | n | x
O=C(Oc1ccc(Br)cc1C(=S)N1CCOCC1)c1ccc([N+](=O)[O-])cc1[N+](=O)[O-] | x | n | x | x | x | 59.7 | n
C/C=C(\C)C(=O)NCCN1C2=NC[C@@H](Cc3ccccc3)N2C[C@@H]1Cc1ccc(OC)cc1 | x | n | x | x | x | n | x
CCOc1ccc2c(c1)C(=O)C(=O)N2CC1COc2ccccc2O1 (stereo not given) | x | n | x | x | x | 63 | n
COc1ccc(C(=O)Nc2sc3c(c2C(=O)O)CC(C)(C)OC3)cc1 | n | n | n | n | n | 90.7 | 48.4 | Diaph ctr 10uM=n;Diaph ctr 30uM=n
CCC(C)N(CCNC(=O)c1ccc2c(c1)NC(=O)c1ccccc1S2)C1CCCCC1 (stereo not given) | x | n | x | x | x | 76 | 93 | Diaph ctr 10uM=n;Diaph ctr 30uM=n
COc1ccc(N2CSC3=C(C#N)C(c4cc(OC)c(OC)cc4OC)CC(=O)N3C2)c(OC)c1 (stereo not given) | n | n | n | 66 | n | 102 | 74 | Diaph ctr 10uM=n;Diaph ctr 30uM=n
COc1ccccc1OCCNC(=O)c1cccc(S(=O)(=O)N2CC(C)OC(C)C2)c1 (stereo not given) | x | n | x | x | x | n | x
O=C(Nc1ccc(Cc2ccncc2)cc1)c1cccc([N+](=O)[O-])c1 | n | n | n | n | n | n | x
O=C(COc1ccccc1)Nc1cc(NC(=O)COc2ccccc2)cc(C(=O)O)c1 | x | n | x | x | x | n | x
NC(=S)N/N=C\c1c2ccccc2cc2ccccc12 | n | n | n | n | n | n | x
COC(=O)CCC(=O)OC1(C)C(=O)C=C2C=C(C3CC3)N(C(CO)CO)C=C2C1=O (stereo not given) | x | n | n | x | x | n | x
COC(=O)CCC(=O)OC1(C)C(=O)C=C2C=C(C3CC3)N(c3ccccc3)C=C2C1=O (stereo not given) | x | n | n | x | x | 66.5 | n
O=C(N/N=C/c1cccc(Oc2ccc([N+](=O)[O-])cc2[N+](=O)[O-])c1)c1cncc(Br)c1 | n | n | n | n | n | 98 | 69 | Diaph ctr 10uM=69;Diaph ctr 30uM=58
COC(=O)c1sc(NC(=O)c2cc(-c3ccccc3)nc3ccccc23)c(C#N)c1C | n | n | n | n | n | 64.7 | n
C/C(CC(=O)Nc1ccc(OCc2ccccc2)cc1)=N\NC(=O)C(=O)Nc1ccc(C)c(Cl)c1 | n | n | n | n | n | n | x
COc1cc(C=C2CN(C)C(=O)C2=O)ccc1O | x | x | x | x | x | n | x
CCN(CC)c1ncnc2c1sc1nc(C)cc(C)c12 | n | n | n | n | n | 72 | n
SMILES | G6PDH counter | HKDC1 inhibitor | Tb hexokinase | Diaphorase inh | Diaph act CS | PfGluPho inh | PfGluPho conf | others
Cc1nc2c(o1)C(=O)c1ccccc1C2=Nc1ccccc1 | x | n | x | x | x | 104 | 50 | Diaph ctr 10uM=53;Diaph ctr 30uM=n
NC(=O)Oc1cccc(OC(N)=O)c1 | x | n | n | x | x | n | x
O=C(Nc1ccc(Br)cc1)c1cc([N+](=O)[O-])cc([N+](=O)[O-])c1 | x | n | x | x | x | n | x
CN1CCN(C(=O)C2=C[C@@H](c3coc4ccccc4c3=O)C[C@@H](OCCCCO)O2)CC1 | n | n | n | n | n | n | x
CC(C)(C)N=Cc1c(O)ccc2oc3c(c12)CCCC3 | x | n | x | x | x | n | x
O=C(CN1CCCCCC1)NN(Cc1ccccc1)c1ccccc1 | x | n | n | x | x | n | x
COc1cc(C)ccc1Oc1ccc([N+](=O)[O-])cc1 | x | n | x | x | x | 63 | n
COc1cc(C(O)CO)ccc1OS(=O)(=O)O (stereo not given) | x | n | x | x | x | n | x
O=C(OCc1nc2ccc(Cl)cc2n1CCO)c1ccc(O)cc1 | n | n | n | n | n | n | x
CC1(C)Cc2c(sc(NC(=O)c3ccccc3)c2C(=O)O)CO1 | n | n | n | n | n | 87.7 | n
CCCn1cc(S(=O)(=O)CC(=O)Nc2ccc(OC)cc2OC)c2ccccc21 | n | n | n | n | n | 67 | 68 | Diaph ctr 10uM=n;Diaph ctr 30uM=n
CCOC(=O)c1c(-c2ccc(C)o2)csc1NC(=O)COC(=O)c1cccs1 | n | n | n | n | n | 59.0 | n
NS(=O)(=O)c1ccc(Nc2nc(-c3ccc(O)cc3)cs2)cc1 | n | n | n | n | n | 70 | n
Cc1ccc(N(CCCCN2C(=O)c3ccccc3C2=O)C(=O)c2cccs2)cc1 | n | n | n | n | n | n | x
C/C(=N\Nc1nc2ccccc2[nH]1)c1ccc(Cl)s1 | n | n | n | n | n | 76.6 | n
CC(=O)N1CCN(S(=O)(=O)c2cccc(C(=O)OCC(=O)NCc3ccccc3Cl)c2)CC1 | x | x | x | x | x | n | x
COc1cc(/C=N/n2cc(-c3ccccc3)[nH]c2=S)cc(OC)c1O | x | n | n | x | x | 61 | 52 | Diaph ctr 10uM=n;Diaph ctr 30uM=n
COC(=O)C1=C(C)NC(C)=C(C(=O)OCC(C)C)C1c1ccccc1[N+](=O)[O-] (stereo not given) | x | n | x | x | x | 62 | n
COc1cccc(CNC(=O)[C@H](C)NC(=O)C2CCN(S(=O)(=O)c3ccccc3)CC2)c1 | x | n | x | x | x | n | x
CCN(CC)CCCNC(=O)c1ccc2c(SCC(=O)O)c3c(nc2c1)CCC3 | n | x | n | n | n | x | x
C=CCSc1nnc(CC(OC)OC)n1-c1ccccc1 | n | n | n | n | n | n | x
COc1cccc(NC(=O)C(OC(=O)c2ccccc2NS(=O)(=O)c2cccs2)c2ccccc2)c1 (stereo not given) | n | n | n | n | n | 74.6 | n
